# In the library only some 1.6% were active in any assay of this set; here they are far more common.
# CSN deneddyl inh = inhibitors of CSN-mediated cullin deneddylation, primary screen, biochemical, fluorescence polarization, uHTS | COP9 signalosome complex subunit 5 (Homo sapiens), Q92905 | Purified CSN, SCF-Nedd8-OG deneddylation | inhibition, % at 12.5 µM | actives 0.38% (n = 360,000) | AID 651999, 2013;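 active = pattern-corrected inhibition above about 35%, with an unprinted fluorescence ratio check between 0.5 and 1.5, limit read from the data, passing the limit was not always enough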;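 note: 0% = enzyme with substrate and 100% = substrate without enzyme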
# Target sequence (Q92905 whole entry, looked up, one chain of several): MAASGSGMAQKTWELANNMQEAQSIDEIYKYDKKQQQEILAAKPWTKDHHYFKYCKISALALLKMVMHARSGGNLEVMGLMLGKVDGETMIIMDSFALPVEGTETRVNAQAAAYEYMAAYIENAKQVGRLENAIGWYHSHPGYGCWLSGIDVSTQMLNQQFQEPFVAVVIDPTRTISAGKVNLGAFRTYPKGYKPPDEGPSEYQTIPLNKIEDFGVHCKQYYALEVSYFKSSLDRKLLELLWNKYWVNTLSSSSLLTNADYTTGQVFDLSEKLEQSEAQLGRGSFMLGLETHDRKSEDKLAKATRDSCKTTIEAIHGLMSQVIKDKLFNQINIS
#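 Detection – fluorescence polarization · System – HEK293T-derived human Csn5 enzyme · Controls – substrate-only high control, full reaction low control · Timing – 90 min, room temperature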
# PKA-R1A act = activators of PKA-R1A holoenzyme, primary screen, biochemical, fluorescence polarization, Cy5-IP20, bovine R1A, mouse PKAc. PKA-R1A dissociation; scaled: DMSO 0%, 113 µM cGMP 100%. activation, % at 11.4 µM. actives 0.083% (n = 340,000). cAMP-dependent protein kinase type I-alpha regulatory subunit (Bos taurus) + …;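 active = percent activation above the mean of all tested compounds plus 3 SD, cut at about 19% in these data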;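 note: higher means more PKAc released from R1A so a rise in polarization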
# TPT1 inhibitor = Candida albicans TPT1 enzyme inhibitors, primary screen, biochemical, fluorescence polarization; recombinant caTPT1, FP RNA substrate dephosphorylation; inhibition, % at 5 µM; actives 0.81% (n = 300,000);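 active = inhibition above the mean of all tested compounds plus 3 SD, set per screening campaign, cut at about 24% in these data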;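 note: plate controls were DMSO alone for no effect and ferristatin control at 100 nM for full effect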
# Rpn11 inh = Rpn11 (PSMD14) deubiquitinase inhibitors, primary screen, biochemical, fluorescence polarization, uHTS. AID 588493, 2011. actives 0.59% (n = 360,000). human 26S proteasome, Ub4-pepOG fluorescence polarization; 20S core pre-blocked with epoxomicin. calls only at 20 µM;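 active = inhibition at 20 µM, scaled to each plate's controls, above about 33%, limit read from the data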
# PKA-R2B activ = activators of PKA-R2B holoenzyme, primary screen, biochemical, fluorescence polarization, Cy5-IP20, human; PKA-R2B holoenzyme dissociation; R2B truncated from residue 108, S112A mutant; 0% DMSO only, 100% 113 µM cGMP; activation, % at 11.4 µM; actives 0.079% (n = 340,000); AID 504700, 2011;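 active = activation above a cutoff set at the mean over all compounds plus 3 SD, cut at about 18% in these data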;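 note: higher means more holoenzyme dissociation and a rise in polarization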
# HNF4A DNA FP = change in binding of human HNF4A to DNA, primary screen, biochemical, fluorescence polarization, FITC-DNA | Hepatocyte nuclear factor 4-alpha (Homo sapiens), P41235 | 1 h | activity change, % at 10 µM | actives 0.3% (n = 360,000) | AID 1224865, 2016; in the data active = activity change above about 30%, passing the limit was not always enough
# caTPT1 confirm = Candida albicans TPT1 inhibitors, confirmation, biochemical, fluorescence polarization, triplicate; shares compounds with TPT1 inhibitor; recombinant caTPT1, RNase T1 coupled; inhibition, % at 5 µM; actives 74% (n = 2,400);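 active = inhibition above the primary screen limit, the mean inhibition of all tested compounds plus 3 SD, cut at about 25% in these data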
# RNase T1 inh = RNase T1 inhibitors, counter-screen for TPT1 inhibitor project, biochemical, fluorescence polarization. RNase T1 cleavage, 1536-well. actives 83% (n = 2,400). shares compounds with TPT1 inhibitor. inhibition, % at 5 µM;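 active = inhibition above the solvent-only control well mean plus 3 SD, limit set per screening run, cut at about 23% in these data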;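 note: plate controls were DMSO wells with enzyme for no effect and wells without RNase T1 for full effect; inhibitors block cleavage so intact labeled substrate keeps polarization high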
# Target sequence (P00651 whole entry, looked up): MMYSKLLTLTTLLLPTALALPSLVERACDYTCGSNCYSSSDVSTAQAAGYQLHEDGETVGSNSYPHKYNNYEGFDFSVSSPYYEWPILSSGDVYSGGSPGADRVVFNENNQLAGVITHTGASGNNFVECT
# * marks the source's active call; other numbers are inactive results; i = inactive; / = no result shown.
SMILES,CSN deneddyl inh,PKA-R1A act,TPT1 inhibitor,Rpn11 inh,PKA-R2B activ,HNF4A DNA FP,caTPT1 confirm,RNase T1 inh
CC(C)N1CCc2c(sc(NC(=S)NC(=O)c3ccccc3)c2C#N)C1,40*,-6,94*,/,-3,44*,81*,86*
Cc1cc(=O)oc(C)c1C(=O)NC12CC3CC(CC(C3)C1)C2,-4,-2,-3,i,-4,0,/,/
Cn1c(SCC(=O)Nc2ccccc2F)nnc1C1CCCCC1,-2,-2,2,i,-4,-1,/,/
COc1cc(/C=C/c2sc3ccccc3[n+]2CCCS(=O)(=O)[O-])ccc1O,127,8,86*,/,9,87*,97*,101*
NC(=O)c1ccsc1NC(=O)COC(=O)CCc1ccccc1,4,16,/,i,1,1,/,/
COc1ccc(/C=C/C(=O)C2C(=O)C=C(C)OC2=O)cc1O (stereo unspecified),4,-23,25*,i,-7,0,18,30*
Cc1oc(C)c2c(=O)ccc3c(c12)OC(N)=C(C#N)C3c1ccc(F)cc1 (stereo unspecified),27,-3,31*,/,2,18,17,28*
CC(=O)n1cc([C@@H]2C=C(C(=O)NCc3ccccc3)O[C@H](OCc3ccc(CO)cc3)C2)c2ccccc21,-1,4,0,i,2,0,/,/
CCN1C(=C(C#N)C#N)C=Cc2cc(C)ccc21,-5,-7,-2,i,-4,31,/,/
Cc1ccc(N/C=C/C(=O)c2ccco2)c(O)c1,2,-1,29*,i,-3,9,46*,55*
CCOC(=O)C1=C(C)OC(N)=C(C#N)C1c1ccc(C)s1 (stereo unspecified),2,8,-7,i,5,-4,/,/
Cc1ccc(OCc2cc(C(=O)N(C)CCc3nc4ccccc4[nH]3)no2)cc1C,-5,-4,/,i,1,-2,/,/
COc1ccc2c(c1)cc(C(=O)N/N=C/c1c(O)c(C(=O)O)cc3ccccc13)n2C,18,-8,51*,/,3,27,60*,65*
O=C(COC(=O)c1ccc(S(=O)(=O)N2CCCCC2)cc1)NC1CCCCC1,-1,-11,/,i,-4,1,/,/
Cc1cnc(NC(=O)C(C)N2CCN(C)CC2)s1 (stereo unspecified),6,-2,0,i,-4,2,/,/
Cc1cc(/C=C2\SC(=O)N(C)C2=O)c(C)n1-c1ccc(O)cc1,-2,2,3,i,6,2,/,/
COC(=O)c1ccc(C(=O)Nc2ccc(N)cc2N)cc1,13,-4,108*,/,5,6,5,13
CC(NC(=O)/C(C#N)=C/c1ccc(C(=O)O)cc1)c1ccccc1 (stereo unspecified),5,-5,-5,i,-4,4,/,/
CCn1c(O)c2ccc(C(=O)N=NC(=O)c3ccccc3)cc2c1O,1,-9,2,i,-3,3,/,/
Cc1ccc(S(=O)(=O)c2cc3c(=O)n4ccccc4nc3n(Cc3ccco3)c2=N)cc1C,/,/,25*,/,/,/,18,21
COC(=O)[C@@]1(Cc2ccc(F)cc2)[C@H]2c3cc(C(=O)N4CCCC4)n(Cc4cc(C)n(C)n4)c3C[C@H]2CN1C(=O)c1ccccc1,-4,/,/,/,/,-5,/,/
COc1ccc(/C(O)=C/c2nc3ccccc3n(-c3ccccc3)c2=O)cc1,1,-8,67*,i,-3,50*,66*,95*
COc1ccc(N=Cc2cc3c(cc2O)OC(N)=C(C#N)C3c2ccccc2)cc1 (stereo unspecified),1,-5,55*,/,0,66*,78*,88*
COc1cc(OC)c(CN2CCc3c([nH]c4ccccc34)C2)cc1Br,43*,-9,48*,/,-10,52*,6,7
Cc1ccc(C)c(S(=O)(=O)N2CCCC2CNC(=O)C(=O)NCc2ccccc2C)c1 (stereo unspecified),4,-8,1,i,-5,1,/,/
SMILES,CSN deneddyl inh,PKA-R1A act,TPT1 inhibitor,Rpn11 inh,PKA-R2B activ,HNF4A DNA FP,caTPT1 confirm,RNase T1 inh
Cc1cc(C)c2c(c1)NC(C(=O)O)C1CC=CC21 (stereo unspecified),28,2,17,i,-1,-40,/,/
COc1cccc(-n2c(C)cc(/C=C3/C(=N)N4C(=NC3=O)SN=C4S(C)(=O)=O)c2C)c1,15,-5,20,i,-5,18,/,/
CCC(CO)[n+]1c(C)cc(/C=C2\Sc3ccccc3N2Cc2ccccc2)cc1C (stereo unspecified),11,-8,127*,/,-4,13,131*,134*
C[C@@H]1COC(=O)CCC/C=C\C[C@@H](CC(=O)N(CCO)Cc2ccccc2)C(=O)N1,-1,-8,/,i,14,-5,/,/
N#CCOc1coc(CN2CCN(c3cccc(Cl)c3)CC2)cc1=O,1,-1,0,i,-7,5,/,/
N#CC1CC(c2ccc([N+](=O)[O-])cc2)=NN1c1ccc([N+](=O)[O-])cc1 (stereo unspecified),23,-11,73*,/,-3,87,91*,97*
COc1ccccc1OCCC(=O)OCC(=O)c1c(N)n(C)c(=O)n(C)c1=O,-1,7,113*,i,-7,1,12,19
O=C1Nc2ccccc2Oc2cc([N+](=O)[O-])cc(Oc3ccccc3)c21,36*,-14,27*,/,-12,17,46*,59*
Cc1ccc(CNC(=O)/C(C#N)=C\c2ccc(N(C)C)cc2)cc1,/,/,58*,/,/,/,64*,80*
Cc1cccc(N(CC(=O)NC2CCCCC2)C(=O)CCCC(=O)Nc2ccccn2)c1C,-2,-11,-2,i,2,0,/,/
Cc1cccc(C(=O)N(C(=O)c2cccc(C)c2)N(C)C)c1,-3,-25,/,i,-3,-3,/,/
Cn1cc(C2=C(c3ccc(Cl)cc3Cl)C(=O)NC2=O)c2ccccc21,-74,-1,81*,/,-9,72,92*,95*

# Bioassay records as filed in PubChem.
